According to ChEMBL document CHEMBL4049422, “Discovery of Novel Indazole Derivatives as Orally Available β3-Adrenergic Receptor Agonists Lacking Off-Target-Based Cardiovascular Side Effects” (J Med Chem, 2017):
≈ marks a conversion by molar mass, not a printed value.

Tests used:
[1] = biological target: T1, Alpha-1D adrenergic receptor (Homo sapiens, UniProt P25100); experiment: Agonist activity at recombinant human alpha1D adrenergic receptor expressed in HEK293 cells after 6 hrs by NFAT-luciferase reporter gene assay; assay type: cell-based
T1 sequence (P25100 whole entry): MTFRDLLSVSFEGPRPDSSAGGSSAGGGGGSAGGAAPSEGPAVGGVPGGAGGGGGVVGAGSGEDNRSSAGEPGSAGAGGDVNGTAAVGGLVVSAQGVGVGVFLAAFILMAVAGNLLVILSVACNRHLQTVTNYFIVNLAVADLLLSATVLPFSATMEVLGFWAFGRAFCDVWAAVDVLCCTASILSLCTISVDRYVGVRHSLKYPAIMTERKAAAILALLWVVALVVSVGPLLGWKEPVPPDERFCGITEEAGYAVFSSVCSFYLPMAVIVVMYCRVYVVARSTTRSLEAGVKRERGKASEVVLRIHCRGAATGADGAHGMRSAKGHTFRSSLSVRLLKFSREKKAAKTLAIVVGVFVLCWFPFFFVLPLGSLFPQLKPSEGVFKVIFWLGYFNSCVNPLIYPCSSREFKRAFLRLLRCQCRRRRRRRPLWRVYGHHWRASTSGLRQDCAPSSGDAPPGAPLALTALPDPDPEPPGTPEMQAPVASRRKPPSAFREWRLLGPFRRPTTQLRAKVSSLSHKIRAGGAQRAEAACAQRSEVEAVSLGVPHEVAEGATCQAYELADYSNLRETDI

[2] = biological target: T2, Beta-3 adrenergic receptor (Homo sapiens, UniProt P13945); experiment: Agonist activity at recombinant human beta3 adrenergic receptor expressed in CHO cells assessed as accumulation of cyclic AMP after 30 mins; assay type: cell-based
Target sequence in this assay (P13945 whole entry): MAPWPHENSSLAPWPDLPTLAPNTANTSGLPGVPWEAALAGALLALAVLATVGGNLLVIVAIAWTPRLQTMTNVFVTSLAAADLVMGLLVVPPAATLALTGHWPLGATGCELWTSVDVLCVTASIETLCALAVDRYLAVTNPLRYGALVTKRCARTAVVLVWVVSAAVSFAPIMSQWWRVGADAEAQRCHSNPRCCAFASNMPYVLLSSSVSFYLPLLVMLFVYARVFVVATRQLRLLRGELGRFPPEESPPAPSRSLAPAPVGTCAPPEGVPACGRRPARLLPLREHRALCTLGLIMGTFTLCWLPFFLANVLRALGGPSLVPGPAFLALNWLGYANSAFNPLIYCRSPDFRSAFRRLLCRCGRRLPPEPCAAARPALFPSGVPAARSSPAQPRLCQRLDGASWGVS

[3] = species: Homo sapiens; experiment: Selectivity ratio of EC50 for recombinant human alpha1A adrenergic receptor to EC50 for recombinant human beta3 adrenergic receptor
[4] = test system: Rattus norvegicus; experiment: Cardiotoxicity in Sprague-Dawley rat assessed as increase in mean blood pressure at 3 mg/kg, iv after 30 mins (reference value: 1 +/- 0.5%); assay type: toxicity, organism-based; conditions: in vivo, 0.5 h
[5] = biological target: T3, CYP1A2 (Homo sapiens, UniProt P05177); experiment: Inhibition of CYP1A2 (unknown origin) at 10 uM relative to control; assay type: ADME
T3 sequence (P05177 whole entry): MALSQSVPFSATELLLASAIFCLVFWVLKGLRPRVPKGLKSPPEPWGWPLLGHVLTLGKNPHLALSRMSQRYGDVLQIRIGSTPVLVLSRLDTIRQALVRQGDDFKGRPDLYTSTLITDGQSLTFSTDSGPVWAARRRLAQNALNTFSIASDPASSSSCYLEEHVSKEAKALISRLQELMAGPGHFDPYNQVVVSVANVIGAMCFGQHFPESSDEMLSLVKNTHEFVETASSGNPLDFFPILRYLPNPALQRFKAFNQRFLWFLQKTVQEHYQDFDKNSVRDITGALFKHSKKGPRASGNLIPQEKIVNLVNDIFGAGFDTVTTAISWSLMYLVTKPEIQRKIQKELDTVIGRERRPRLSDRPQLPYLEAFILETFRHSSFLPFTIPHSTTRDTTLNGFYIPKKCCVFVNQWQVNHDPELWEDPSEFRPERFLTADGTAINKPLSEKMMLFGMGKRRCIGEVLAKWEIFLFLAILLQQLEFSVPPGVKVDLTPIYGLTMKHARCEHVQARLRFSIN

[6] = biological target: T4, Alpha-1A adrenergic receptor (Homo sapiens, UniProt P35348); experiment: Intrinsic activity at recombinant human alpha1A adrenergic receptor expressed in HEK293 cells assessed as intercellular Ca mobilization by Fura-2AM dye-based fluorescence assay relative to norepinephrine; assay type: cell-based; conditions: read-out: Intrinsic activity
T4 sequence (P35348 whole entry): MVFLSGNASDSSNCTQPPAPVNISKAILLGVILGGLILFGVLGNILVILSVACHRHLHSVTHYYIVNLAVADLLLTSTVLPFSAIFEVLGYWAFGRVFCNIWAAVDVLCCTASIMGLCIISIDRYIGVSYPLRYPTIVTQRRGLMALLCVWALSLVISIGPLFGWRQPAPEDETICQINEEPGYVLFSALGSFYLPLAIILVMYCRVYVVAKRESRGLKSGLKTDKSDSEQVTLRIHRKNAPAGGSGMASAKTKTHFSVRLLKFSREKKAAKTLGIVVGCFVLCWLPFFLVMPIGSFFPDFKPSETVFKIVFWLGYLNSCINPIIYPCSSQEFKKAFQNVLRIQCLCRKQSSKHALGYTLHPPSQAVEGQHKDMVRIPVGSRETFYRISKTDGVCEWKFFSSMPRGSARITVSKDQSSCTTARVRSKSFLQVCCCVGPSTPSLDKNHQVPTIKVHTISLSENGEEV

[7] = Solubility of the compound at pH 1.2 buffer solution after 18 hrs by HPLC analysis; assay type: physicochemical
[8] = biological target: T2, Beta-3 adrenergic receptor; experiment: Intrinsic activity at recombinant human beta3 adrenergic receptor expressed in CHO cells assessed as accumulation of cyclic AMP after 30 mins relative to isoproterenol; assay type: cell-based
Target sequence in this assay (P13945 whole entry, looked up): as the sequence (P13945 whole entry) above

[9] = test system: Rattus norvegicus; experiment: Cardiotoxicity in Sprague-Dawley rat assessed as decrease in heart beat rate at 3 mg/kg, iv after 30 mins (reference value: 4.5 +/- 0.8%); assay type: toxicity, organism-based; design: scale not given: the % may be the effect or the level left; conditions: in vivo, 0.5 h
[10] = Cmax in Sprague-Dawley rat at 5 mg/kg, po by LC-MS/MS analysis; assay type: ADME, organism-based; design: dose 5 mg/kg, route oral; conditions: in vivo
How it was run: (§1)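 Male Sprague-Dawley rats (n = 2 or 3) dosed orally at 5 mg/kg in saline or water (5 mL/kg). Blood taken from the subclavian vein at 0.5, 1, 2, 4, 6 and 8 h; plasma separated by centrifugation, stored at -20 °C, and drug levels measured by LC-MS/MS. Values are mean ± SD (n = 3) or the average of two experiments.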

[11] = biological target: CYP2C19 (Homo sapiens, UniProt P33261); experiment: Inhibition of CYP2C19 (unknown origin) at 10 uM relative to control; assay type: ADME
[12] = biological target: CYP2D6 (Homo sapiens, UniProt P10635); experiment: Inhibition of CYP2D6 (unknown origin) at 10 uM relative to control; assay type: ADME
[13] = biological target: T5, Beta-2 adrenergic receptor (Homo sapiens, UniProt P07550); experiment: Intrinsic activity at recombinant human beta2 adrenergic receptor assessed as accumulation of cyclic AMP after 30 mins relative to isoproterenol
[14] = biological target: T5, Beta-2 adrenergic receptor; experiment: Agonist activity at recombinant human beta2 adrenergic receptor expressed in CHO cells assessed as accumulation of cyclic AMP after 30 mins; assay type: cell-based
[15] = Half life in Sprague-Dawley rat at 5 mg/kg, po by LC-MS/MS analysis; assay type: ADME, organism-based; conditions: in vivo; how it was run: as §1
[16] = Membrane permeability in MDCK cells at 50 uM after 60 mins by LC-MS/MS analysis; assay type: ADME, cell-based, Canis lupus familiaris; conditions: dog, read-out: permeability
[17] = biological target: Beta-1 adrenergic receptor (Homo sapiens, UniProt P08588); experiment: Intrinsic activity at recombinant human beta1 adrenergic receptor assessed as accumulation of cyclic AMP after 30 mins relative to isoproterenol; conditions: 0.5 h
[18] = biological target: Adrenoceptor beta 3 (Callithrix jacchus) (UniProt F6XZF4); experiment: Agonist activity at beta3 adrenergic receptor in marmoset urinary bladder smooth muscle strips assessed as induction of KCl-precontracted muscle relaxation treated every 20 mins
Chain of Adrenoceptor beta 3 (Callithrix jacchus) (F6XZF4 as listed by the source): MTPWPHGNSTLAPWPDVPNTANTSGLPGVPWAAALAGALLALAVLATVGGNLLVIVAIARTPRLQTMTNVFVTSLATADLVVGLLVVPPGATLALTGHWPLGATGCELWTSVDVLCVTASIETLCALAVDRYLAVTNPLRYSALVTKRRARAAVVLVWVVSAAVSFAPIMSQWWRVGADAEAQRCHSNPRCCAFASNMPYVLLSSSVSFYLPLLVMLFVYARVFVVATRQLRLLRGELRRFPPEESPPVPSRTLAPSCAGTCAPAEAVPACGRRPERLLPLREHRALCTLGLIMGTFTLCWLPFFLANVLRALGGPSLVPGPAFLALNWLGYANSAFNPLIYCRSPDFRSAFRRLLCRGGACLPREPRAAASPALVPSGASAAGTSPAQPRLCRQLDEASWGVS

T5 sequence (P07550 whole entry): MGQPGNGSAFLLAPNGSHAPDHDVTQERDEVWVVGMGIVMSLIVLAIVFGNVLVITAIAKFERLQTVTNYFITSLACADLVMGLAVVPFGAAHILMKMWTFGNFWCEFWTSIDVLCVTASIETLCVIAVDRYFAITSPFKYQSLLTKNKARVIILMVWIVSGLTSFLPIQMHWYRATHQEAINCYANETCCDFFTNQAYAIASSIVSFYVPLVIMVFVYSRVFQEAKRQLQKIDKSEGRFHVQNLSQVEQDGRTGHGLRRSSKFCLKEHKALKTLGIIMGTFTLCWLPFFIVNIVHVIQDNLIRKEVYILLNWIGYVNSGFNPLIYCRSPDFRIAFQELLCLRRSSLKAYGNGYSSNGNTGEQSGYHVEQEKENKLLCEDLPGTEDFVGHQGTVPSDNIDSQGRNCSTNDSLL
Chain of CYP2C19 (P33261 whole entry): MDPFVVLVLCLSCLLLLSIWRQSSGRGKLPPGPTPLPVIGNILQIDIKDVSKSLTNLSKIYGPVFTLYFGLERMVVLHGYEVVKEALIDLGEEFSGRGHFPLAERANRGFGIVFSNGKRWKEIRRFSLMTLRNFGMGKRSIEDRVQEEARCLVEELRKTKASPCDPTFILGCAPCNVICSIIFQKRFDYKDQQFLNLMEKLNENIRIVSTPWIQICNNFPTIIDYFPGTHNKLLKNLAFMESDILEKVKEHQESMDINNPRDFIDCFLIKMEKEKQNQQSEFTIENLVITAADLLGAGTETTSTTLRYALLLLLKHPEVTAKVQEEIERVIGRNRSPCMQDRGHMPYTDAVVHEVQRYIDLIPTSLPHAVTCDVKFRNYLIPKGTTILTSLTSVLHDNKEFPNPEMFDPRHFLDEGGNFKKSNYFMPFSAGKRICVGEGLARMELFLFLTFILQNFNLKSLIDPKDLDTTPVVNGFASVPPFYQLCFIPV
Chain of CYP2D6 (P10635 whole entry): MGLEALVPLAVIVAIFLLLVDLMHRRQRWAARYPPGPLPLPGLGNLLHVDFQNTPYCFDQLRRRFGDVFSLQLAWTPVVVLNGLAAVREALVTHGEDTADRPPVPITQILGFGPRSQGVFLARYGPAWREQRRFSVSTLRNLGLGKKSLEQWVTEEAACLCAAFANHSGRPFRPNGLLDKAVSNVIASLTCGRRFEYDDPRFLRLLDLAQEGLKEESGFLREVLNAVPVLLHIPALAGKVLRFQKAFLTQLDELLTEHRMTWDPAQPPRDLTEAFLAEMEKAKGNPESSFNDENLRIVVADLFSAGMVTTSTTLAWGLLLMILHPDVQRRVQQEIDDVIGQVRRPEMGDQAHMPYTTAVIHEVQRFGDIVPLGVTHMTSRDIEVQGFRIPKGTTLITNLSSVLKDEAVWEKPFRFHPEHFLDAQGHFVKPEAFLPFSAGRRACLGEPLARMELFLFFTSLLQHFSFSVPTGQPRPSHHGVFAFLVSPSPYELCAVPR
Chain of Beta-1 adrenergic receptor (P08588 whole entry): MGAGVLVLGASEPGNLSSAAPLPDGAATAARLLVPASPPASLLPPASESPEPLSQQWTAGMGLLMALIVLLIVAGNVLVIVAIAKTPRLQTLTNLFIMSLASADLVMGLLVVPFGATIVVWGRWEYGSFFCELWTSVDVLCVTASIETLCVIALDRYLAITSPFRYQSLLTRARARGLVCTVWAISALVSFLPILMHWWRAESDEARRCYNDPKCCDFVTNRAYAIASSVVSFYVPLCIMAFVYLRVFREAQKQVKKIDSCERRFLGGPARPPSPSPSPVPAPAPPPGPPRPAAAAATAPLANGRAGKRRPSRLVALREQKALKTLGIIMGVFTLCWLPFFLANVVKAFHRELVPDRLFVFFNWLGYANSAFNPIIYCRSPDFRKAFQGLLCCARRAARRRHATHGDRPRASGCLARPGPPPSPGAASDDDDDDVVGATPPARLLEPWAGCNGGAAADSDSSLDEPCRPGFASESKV

SMILES: Cc1n[nH]c2cc(OCCNC[C@H](O)c3cccc(NS(=O)(=O)C4CCC4)c3)ccc12
- EC50 [1]: > 10 µM
- EC50 [2]: 0.018 µM
- Ratio EC50 [3]: > 556
- Activity [4]: 2%
- inhibition at 10 µM [5]: < 34%
- Emax [6]: 0%
- solubility at 18 h [7]: 299 µM (≈ 133 µg/mL)
- Intrinsic activity [8]: 105%
- Activity [9]: 0.9%
- Cmax [10]: 119 ng/mL
- inhibition at 10 µM [11]: < 34%
- inhibition at 10 µM [12]: < 34%
- Emax at 0.5 h [13]: 4%
- EC50 [14]: > 10 µM
- half-life [15]: 3.01 h
- Papp at 1 h, 50 µM [16]: 5 ×10⁻⁶ cm/s
- Intrinsic activity [17]: 4%
- Activity [18]: Dose-dependent effect
